# Measurements from different studies.
# Compare with care: the assays were run in different laboratories.
# Organism: Staphylococcus aureus
SMILES,test,system,conditions,measurement,result
COc1ccc2c(c1OC)CN1CCc3cc4c(cc3C1C2)OCO4 (stereo not shown),microbial growth,,24 h,MIC50,> 1600 µM
CC(=O)NC[C@H]1CN(c2ccc(N3CCOCC3)c(F)c2)C(=O)O1,microbial killing,ATCC43300 MRSA,,MBC,40.6 µg/mL
CN[C@H](CC(C)C)C(=O)N[C@H]1C(=O)N[C@@H](CC(N)=O)C(=O)N[C@H]2C(=O)N[C@H]3C(=O)N[C@H](C(=O)N[C@H](C(=O)O)c4cc(O)cc(O)c4-c4cc3ccc4O)[C@H](O)c3ccc(c(Cl)c3)Oc3cc2cc(c3O[C@@H]2O[C@H](CO)[C@@H](O)[C@H](O)[C@H]2O[C@H]2C[C@](C)(N)[C@H](O)[C@H](C)O2)Oc2ccc(cc2Cl)[C@H]1O,"microbial growth, broth dilution",ATCCBAA44,drug-resistant strain,MIC,1 µg/mL
CCOC(=O)/C=C1/SC(N/N=C/c2c(-c3ccc(F)cc3)nc3ncccn23)=NC1=O,"microbial growth, well diffusion",ATCC23235,100 µg/mL,inhibition zone,10 mm
C[C@H]1COc2c(N3CCN(C)CC3)c(F)cc3c(=O)c(C(=O)O)cn1c23,microbial growth,MRSA,drug-resistant strain,MIC,0.25 µg/mL
O=C/C=C/c1ccccc1,"microbial growth, well diffusion",MTCC96,"1000 µg/mL, 18 h",inhibition zone,8 mm
COc1cccc(OC)c1C(=O)N[C@@H]1C(=O)N2[C@@H]1SC(C)(C)[C@@H]2C(=O)O,"microbial growth, broth dilution",ATCCBAA44,drug-resistant strain,MIC,> 64 µg/mL
CN(C)[C@@H]1C(O)=C(C(N)=O)C(=O)[C@@]2(O)C(O)=C3C(=O)c4c(O)cccc4[C@@](C)(O)[C@H]3C[C@@H]12,"microbial growth, broth dilution",ATCC33591 MRSA,"16 h, drug-resistant strain",MIC,100 µM
O=C(O)c1cn(C2CC2)c2cc(N3CCNCC3)c(F)cc2c1=O,"microbial growth, well diffusion",ATCC23235,100 µg/mL,inhibition zone,36 mm
O=C(O)c1cn(C2CC2)c2cc(N3CCNCC3)c(F)cc2c1=O,"microbial growth, broth dilution",ATCC33591 MRSA,"16 h, drug-resistant strain",MIC,6.25 µM
CC(=O)NC[C@H]1CN(c2ccc(N3CCOCC3)c(F)c2)C(=O)O1,"microbial growth, broth dilution",MRSA,,MIC,1 µg/mL
CCc1ccc(N2C(=O)/C(=C3/C(=O)N(C)c4ccc(Cl)cc43)NC2=S)cc1,"microbial growth, broth dilution",ATCC43300 MRSA,,MIC,9.2 µg/mL
Cc1onc(-c2ccccc2)c1C(=O)N[C@@H]1C(=O)N2[C@@H]1SC(C)(C)[C@@H]2C(=O)O,microbial growth,MRSA,drug-resistant strain,MIC,> 4 µg/mL
C[C@@H]1C[C@@H]([C@H](O)CC2CC(=O)NC(=O)C2)C(=O)[C@@H](C)C1,"microbial growth, broth dilution",ATCC6538,,MIC,28 µg/mL
CN1C(=S)N(c2ccccc2)C(=O)/C1=C1/C(=O)N(C)c2ccc(Cl)cc21,"microbial growth, broth dilution",ATCC43300 MRSA,,MIC,2.4 µg/mL
C[C@@H](N)[C@H](O)CCCCCCCC(=O)CCCCCCCCCCCCCC[C@@H](O[C@@H]1O[C@H](CO)[C@H](O)[C@H](O)[C@H]1O)[C@@H](C)N,"microbial growth, resazurin",ATCC12600,50 µM,inhibition,99%
